High-throughput results as filed in PubChem.
Most compounds without a hit are left out; they make up all but 1.9% or so of the library.
M4 ag – CHRM4 agonism in calcium assay | activation, % at 3 µM | P08173 | 360,000 tested, 0.14% active | AID 624127 | CHO-K1 hM4/Gqi5, Fluo-8 calcium fluorescence; vehicle 0%, full acetylcholine response 100%;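 active = activation above the run mean over all test wells plus 3 SD, cut at about 32% in these data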;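 also: peak over basal fluorescence ratio per well then scaled between controls; 0% = DMSO wells and 100% = acetylcholine at EC100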
CHRM5 PAM – potentiates acetylcholine response at human M5 receptor | activation, % at 3 µM | P08912 | 360,000 tested, 0.3% active | CHO-K1 hM5, Fluo-8 calcium, ACh EC20 PAM; 0% = ACh EC20, 100% = ACh EC100 | AID 624038;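 active = activation above the run cutoff, the mean activation of all test compounds plus 3 SD, cut at about 18% in these data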
Target sequence (P08912 whole entry, looked up): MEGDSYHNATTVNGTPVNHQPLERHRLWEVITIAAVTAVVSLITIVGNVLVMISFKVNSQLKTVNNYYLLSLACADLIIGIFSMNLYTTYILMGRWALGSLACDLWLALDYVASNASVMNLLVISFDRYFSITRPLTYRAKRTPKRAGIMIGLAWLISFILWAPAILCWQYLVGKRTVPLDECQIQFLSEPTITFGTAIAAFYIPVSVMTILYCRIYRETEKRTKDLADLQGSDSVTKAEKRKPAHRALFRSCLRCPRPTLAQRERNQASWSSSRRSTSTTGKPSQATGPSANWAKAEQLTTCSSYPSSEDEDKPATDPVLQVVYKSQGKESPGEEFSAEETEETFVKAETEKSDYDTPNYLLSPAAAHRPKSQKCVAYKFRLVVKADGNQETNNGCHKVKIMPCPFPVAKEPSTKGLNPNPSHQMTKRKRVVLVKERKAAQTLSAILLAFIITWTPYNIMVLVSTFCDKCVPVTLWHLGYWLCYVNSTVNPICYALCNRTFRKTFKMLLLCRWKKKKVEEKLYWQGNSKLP
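Assay system – human M5 receptor in CHO-K1 cells · Read-out – % activation, ACh-normalized · Technique – Fluo-8 calcium fluorescence · Dosing – single-point, 3 µM nominal · Incubation – Fluo-8 loading 80 min at 37 °C plus 30 min room temperature · Repeats – singlicate, one well per test compound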
M4 PAM – positive allosteric modulators of human muscarinic M4 receptor | CHO-K1 hM4/Gqi5, Fluo-8 calcium fluorescence, ACh EC20; 0% = ACh EC20, 100% = maximal ACh | activation, % at 3 µM | 360,000 tested, 0.4% active;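 active = activation above its plate's cutoff, the mean activation of sample wells plus 3 SD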
CHRM5 antagonist – antagonists of human muscarinic M5 receptor (CHRM5) | AID 624040 | inhibition, % at 3 µM | CHO-hM5 cells, Fluo-8 calcium fluorescence, ACh EC80 | 360,000 tested, 0.59% active;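 active = inhibition above a per-plate cutoff, the mean of that plate's test compounds plus 3 SD, cut at about 27% in these data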;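 also: 0% = acetylcholine EC80 with DMSO and 100% = DMSO without agonist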
CHRM5 agonist – CHRM5 agonism in calcium assay; 360,000 tested, 0.19% active; AID 624037; P08912; activation, % at 3 µM; CHO-K1 hM5 cells, Fluo-8 calcium fluorescence; 0% DMSO wells, 100% maximal acetylcholine response;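 active = activation above the run's mean over test compounds plus 3 SD, cut at about 23% in these data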;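 also: signal is peak over basal fluorescence ratio across the kinetic read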
M4 antag – blocks acetylcholine activation of human M4 receptor; 360,000 tested, 0.73% active; CHO-hM4 cells, ACh EC80, Fluo-8 calcium fluorescence; inhibition, % at 3 µM;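 active = inhibition above its plate's cutoff, the mean inhibition of sample wells plus 3 SD, cut at about 27% in these data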;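 also: 0% = acetylcholine EC80 with DMSO and 100% = DMSO without agonist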
The depositor's hits bear a star.

SMILES	M4 ag	CHRM5 PAM	M4 PAM	CHRM5 antagonist	CHRM5 agonist	M4 antag
CCOC(=O)[C@]12CCCC=C1N(Cc1ccco1)C(=O)[C@H](CC(=O)N1CCN(C(=O)c3ccco3)CC1)C2	-2.2	4.9	23.7*	-3.5	5.6	-2.7
N#CC1=C(N2CCCCC2)c2cc3c(n2C1=O)CCCC3	2.3	-2.6	-19.1	12.9	-4.5	30.5*
COc1ccc(CNC(=O)c2sc(=O)n(Cc3ccc(C)cc3)c2C)cc1OC	7.2	-6.6	0.7	3.6	6.6	3.0
O=[N+]([O-])c1cccc(-c2cc3cccc[n+]3cc2-c2cccc([N+](=O)[O-])c2)c1	0.1	-2.7	1.7	7.5	-3.1	-0.1
OCc1ccccc1-c1cnc2cccnn12	1.5	-1.4	4.8	-5.2	0.6	-14.1
COc1ccc2c(c1)CCc1cn3nc(C)cc3nc1-2	-1.3	18.7*	9.5	-11.6	-5.3	-22.5
O=C1c2ccccc2C(Nc2cccnc2)N1Cc1ccccc1Cl (stereo unspecified)	11.6	-8.6	-10.7	6.7	-1.7	3.7
CCCCn1nnnc1C(c1ccnc2ccccc12)N1CCN(C/C=C/c2ccccc2)CC1 (stereo unspecified)	1.4	-22.5	-14.0	36.5*	-7.7	22.7
CCc1nnc(NC(=O)CSc2nnc3nc(C)cc(C)n23)s1	1.8	0.1	18.4*	9.9	-3.0	-21.2
Cc1cccc2c1N(CCOc1ccc(C(C)(C)C)cc1)C(=O)C2=O	-2.9	-11.8	-11.0	12.2	26.6*	6.1
CCOC(=O)C1CCCN(C/C(O)=C(\C#N)c2nc(-c3ccccc3)cs2)C1 (stereo unspecified)	4.6	-6.5	3.3	-3.5	23.3*	-3.7
CC1Oc2ccccc2N(CC(=O)NCc2ccccc2)C1=O (stereo unspecified)	3.8	2.4	23.4*	8.6	-0.2	-11.2
c1ccc(-n2nnc3ccccc32)cc1	-1.1	-18.6	-15.4	24.9	-2.0	81.3*
N/C(=N\OC(=O)c1cccc([N+](=O)[O-])c1)c1cccnc1	4.8	-4.5	25.0*	5.7	1.5	-2.6
COc1cc(/C=C2\SC(=S)N(NC(=O)c3ccccc3O)C2=O)ccc1O	32.6*	-12.5	-17.6	21.3	19.9	19.7
O=C1c2ccccc2C(=O)N1CCC1=CCCCC1	-0.3	19.4*	0.2	-8.9	-6.0	-2.1
COc1ccc(S(=O)(=O)Nc2ccc3c(c2)C(=O)N([C@H](C)CO)C[C@H](C)[C@@H](CN(C)S(=O)(=O)c2cn(C)cn2)OCCCC[C@H](C)O3)cc1	0.6	3.3	-1.2	-5.7	-0.4	-0.4
O=C(CCSCc1ccccc1Cl)N1CCN(c2cccc(Cl)c2)CC1	-0.2	-0.5	23.1*	-11.1	-0.7	-16.6
CCN(CCn1cccn1)C(=O)CCc1nnc(-c2ccc3c(c2)OCO3)o1	0.4	21.7*	8.7	-6.0	0.5	0.5
COc1ccc(CCN(C)C2CCCN(C(=O)CCC(F)(F)F)C2)cc1OC (stereo unspecified)	0.1	6.9	1.3	1.5	-9.9	-5.9
COc1cccc(-c2csc(N3CCN(C(=O)Nc4ccc(Cl)cc4)CC3)n2)c1	13.1	-34.1	-20.7	27.8*	-4.2	19.8
Cc1nn(CC(=O)Nc2ccc(C(=O)N3CCCC3)cc2)c(=O)c2ccccc12	-1.7	38.7*	9.7	18.7	2.7	-7.6
Cc1ccc(NC(=S)NCc2ccco2)c(C)c1	0.3	-7.2	-17.3	11.1	-3.9	-1.6
CC1CCN(S(=O)(=O)c2ccc(C(=O)Nc3nnc(-c4ccco4)o3)cc2)CC1	-0.2	29.0*	5.7	-34.8	1.3	2.5
Cn1ncc2c1NC(c1ccc(F)cc1)SCC2=O (stereo unspecified)	1.1	-1.8	0.8	3.6	0.0	-6.5
SMILES	M4 ag	CHRM5 PAM	M4 PAM	CHRM5 antagonist	CHRM5 agonist	M4 antag
COc1ccc(N(CC(=O)NCc2ccccc2C)S(=O)(=O)c2ccccc2[N+](=O)[O-])c(OC)c1	4.9	-2.4	3.1	-10.7	2.5	-3.3
CCN(CC)CCNC(C(=O)Nc1cccc(C(C)=O)c1)c1ccccc1 (stereo unspecified)	0.6	-21.3	-19.3	19.0	-10.0	53.8*
CCc1cccc(CC)c1N1C(=O)C2=C(SCCCS2)C1=O	33.8*	-9.2	-12.6	12.4	11.4	6.5
CCOc1cc(C(=O)NCCCNC(=O)c2cc(OCC)c(OCC)c(OCC)c2)cc(OCC)c1OCC	-0.6	-6.8	-15.0	0.9	0.3	-15.3
CCOC(=O)C1=CN(Cc2cccc(F)c2)S(=O)(=O)N(C)C1c1ccc2ccccc2c1 (stereo unspecified)	1.6	1.4	-7.2	-8.8	-0.5	-6.2
COC(=O)c1ccccc1S(=O)(=O)N1CCC(C(=O)NCC2CCCO2)CC1 (stereo unspecified)	0.7	8.5	-1.9	3.2	1.8	2.9
Cc1ccc(NC(=O)COC(=O)Cc2cccs2)cc1S(=O)(=O)N1CCOCC1	3.6	-6.4	-6.6	-7.3	-0.2	-1.6
NC(=O)C1CCN(c2cc(Cl)nc(N)n2)CC1	1.9	1.0	25.8*	-11.2	-5.5	-15.4
CCCn1nnc2c(=O)oc3ccccc3c21	0.0	0.7	2.1	-0.3	-1.7	-5.1
CCC(Oc1ccccc1)C(=O)NCc1ccc(S(N)(=O)=O)cc1 (stereo unspecified)	1.3	1.7	20.4*	-5.0	-0.9	-3.0
CN(Cc1ccccc1)C(=O)COC(=O)c1ccc(=O)n(Cc2ccccc2)n1	1.2	4.8	4.2	-0.2	2.2	2.8
O=C(/C(N=Nc1cccc([N+](=O)[O-])c1)=C(/O)c1ccc(Br)cc1)C(F)(F)F	17.2	-19.7	-15.7	23.9	4.4	36.6*
Cc1nnc(SCC(=O)NC(C)(C)C)n1NCc1cccc(Br)c1	1.0	-3.5	-1.8	7.4	5.3	9.8
COc1ccc(/C=N/OCC(=O)Nc2ccc3c(c2)OCO3)c(OC)c1	4.9	-0.4	-11.2	5.2	3.2	37.7*
CCCc1cc(=O)n2[nH]c(NC(=O)c3ccco3)nc2n1	0.2	3.5	14.5*	0.4	-0.3	-24.1
Cc1cc(=O)n(-c2ccc3ccccc3n2)[nH]1	-0.2	2.8	34.4*	-1.8	0.6	18.7
CC12CCC(=O)C=C1CCC1C2CCC2(C)C(c3csc(N)n3)CCC12 (stereo unspecified)	18.6	-35.1	-14.9	18.9	-3.6	46.9*
Cc1cccc(NC(=O)CCCN2C(=O)C3CC=CCC3C2=O)c1 (stereo unspecified)	0.2	-2.2	0.6	7.5	-3.9	0.0
CCN(CC)CCNC(=O)c1ccc(NC(=O)C2CCN(c3ncnc4sc(C)c(C)c34)CC2)cc1	80.5*	-4.5	8.4	2.5	-7.1	57.6*
C/C(N)=C(/C#N)C(=O)COC(=O)c1ccc(C)c(S(=O)(=O)N2CCCCC2)c1	4.8	32.8*	6.2	5.5	8.4	-3.8
CCc1nnc(NC(=O)c2cc(-c3ccco3)nc3ccccc23)s1	1.1	13.9	4.2	-4.7	0.8	-7.7
COc1ccccc1NC1=CC(=O)CC(c2ccccc2)C1 (stereo unspecified)	1.7	-1.7	0.9	6.4	-1.9	9.5
C=CCNC(=O)Nc1ccc2nc(C)sc2c1	2.9	7.5	11.4	-7.8	1.0	1.1
COc1ccc(N2CCN(C(=S)Nc3ccccc3)CC2)cc1	0.9	-3.2	-3.1	10.0	1.4	-2.8
